An excerpt weighted towards active compounds, which were near 3.9% of everything screened.
Gli-Sufu antag = blocks Gli-Sufu signaling in a luciferase reporter; Sufu-KO-LIGHT fibroblasts, Gli luciferase reporter luminescence; inhibition, % at 5 µM; 340,000 compounds, 0.74% hits;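 active means inhibition above about 55%, limit read from the data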;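 further: 0% = DMSO-treated cells and 100% = wells with medium but no cells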
CHOP inhibitor = inhibitors of CHOP induction in ER stress response; CHO-K1 CHOP-promoter luciferase, tunicamycin-induced, 15-18 h; inhibition, % at 10 µM; 220,000 compounds, 3.8% hits; AID 2732;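 active means compounds that reduced the stress-induced luciferase reporter signal by more than about 70% of percent inhibition, limit read from the data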;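 further: 0% = tunicamycin plus vehicle and 100% = wells without tunicamycin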
XBP1 UPR activ = activators of adaptive arm of unfolded protein response (XBP1) | CHO-XBP1 luciferase reporter, IRE1-XBP1 UPR activation, luminescence; percent of tunicamycin response, DMSO as zero | activation, % at 20 µM | 330,000 compounds, 0.33% hits | AID 463104;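 active means versus positive control, 20 µM dose yields 30% or more activation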;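 further: 100% = tunicamycin at 10 µg/mL and 0% = DMSO only wells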
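Material: CHO cell line with stable XBP1 luciferase reporter; buffer or medium: F12 medium containing 10% fetal bovine serum; compound: single point, 20 µM final compound, 1% DMSO; incubation: 6 h treatment, 37 °C; measured by: glow luminescence from Steady-Glo reagent; evaluation: activation, % of tunicamycin; control set: tunicamycin high, DMSO low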
Jurkat NFkB inh = lowers PMA/ionomycin-induced NF-kB signal in Jurkat cells; PMA/ionomycin-induced NF-kB luciferase reporter, luminescence; inhibition, % at 4 µM; 330,000 compounds, 0.53% hits; AID 435003; in the data active means inhibition above about 50%
697 NFkB inh = inhibitors of the PMA/ionomycin-induced NF-kB reporter in 697 B cells; 697 B-cell NF-kB luciferase reporter, 16 h; inhibition, % at 4 µM; 330,000 compounds, 0.33% hits; AID 435022; in the data active means inhibition above about 35%
UPR CHOP act = apoptotic UPR (CHOP) activation; CHO-CHOP luciferase reporter, luminescence; percent of tunicamycin response over DMSO baseline; activation, % at 10 µM; 330,000 compounds, 0.34% hits; AID 449763;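 active means at 10 µM dose, activation of 40% or more, normalized to positive control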;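 further: 100% = tunicamycin at 10 µg/mL and 0% = DMSO alone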
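System: CHO CHOP reporter cells. Amount: 500 cells per well. Buffer or medium: F12 medium, 10% FBS. Compound dosing: one dose, 10 µM in 0.5% DMSO. Incubation: 6 h compound exposure at 37 °C after overnight seeding. Technique: Steady-Glo luciferase luminescence. Benchmarks: tunicamycin and DMSO controls.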
CHOP confirm = confirmation of CHOP induction inhibitors; AID 504437; inhibition, % at 10 µM; CHO-CHOP promoter luciferase reporter, tunicamycin-induced, luminescence; shares compounds with CHOP inhibitor; 2,100 compounds, 45% hits;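 active means mean of three repeat readings of reporter signal inhibition above a set limit, cut at about 70% in these data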;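 further: 0% = tunicamycin plus vehicle and 100% = wells lacking tunicamycin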
* = called active by the depositor; . = no result shown.

SMILES	Gli-Sufu antag	CHOP inhibitor	XBP1 UPR activ	Jurkat NFkB inh	697 NFkB inh	UPR CHOP act	CHOP confirm
C(=N\N(Cc1ccccc1)c1ccccc1)/c1ccco1	1.3	32.2	0.5	-7.6	-28.1	-1.6	.
O=C(Nc1nnc(-c2ccccc2)s1)c1ccc(F)cc1	-77.3	102.9*	-1.2	-3.8	-60.7	5.2	35.9
CCCN1Cc2cccc(C(=O)Nc3ccc4c(c3)OCO4)c2C1=O	6.6	4.2	6.2	-4.7	-15.0	1.3	.
Nc1ncnc2c1ncn2[C@@H]1O[C@H](CNCc2ccccc2OC2OC(CO)C(O)C(O)C2O)[C@@H](O)[C@H]1O (some centres not stated)	-6.1	.	-4.5	.	5.6	2.9	.
O=C(CCl)N(c1ccccc1)C1CCCCC1	5.0	107.4*	-7.9	1.3	-8.9	-1.1	16.5
COc1cc(/C=N/Nc2snc(SC)c2C#N)cc(OC)c1OC	35.1	20.2	9.1	10.1	-150.0	25.7	.
O=C(Cc1c(Cl)cccc1Cl)Nc1ccncc1Cl	8.5	.	-4.0	8.0	-31.8	-0.6	.
CC1=C(CO)C(=O)OC([C@@H](C)C2CC[C@H]3C4C[C@H]5O[C@]56[C@@H](O)C=CC(=O)[C@]6(C)C4CC[C@]23C)C1 (some centres not stated)	16.3	106.8*	.	.	.	.	106.4*
O=C(COc1ccc(Cl)cc1)Nc1ccc(C(=O)NCc2cccnc2)cc1	16.8	-4.0	-0.2	11.3	16.6	1.0	.
Cc1nn(-c2ccc(F)cc2)c2nc(N)c(C#N)c(-c3cccs3)c12	18.3	99.7*	6.0	-25.5	-55.5	1.3	42.3
CCOc1cc(NC(=S)NCC(C)C)c(OCC)cc1NC(=O)c1cccs1	10.3	99.6*	-0.9	-6.6	-19.1	-1.9	100.0*
COC(=O)c1ccc(N2CCN(S(=O)(=O)c3ccc(Br)cc3)CC2)c([N+](=O)[O-])c1	4.3	54.4	0.0	7.7	-8.6	4.5	.
CC(C)c1ccc2c(c1)C1(NN=C(c3ccccc3)S1)C(=O)N2 (configuration not stated)	48.3	104.5*	8.6	-50.3	-60.2	30.6	105.8*
O=c1[nH]c(NCCO)nc2c1C1(CCCCC1)Cc1ccccc1-2	6.3	98.6*	-2.0	-1.4	-0.1	-2.4	13.1
COc1ccc(OC)c(CNS(=O)(=O)c2c(C)nc3scc(C)n3c2=O)c1	6.7	.	-0.9	-12.1	2.9	-1.9	.
N#C/C(=C\c1ccc(N2CCOCC2)o1)c1ccccc1	-58.2	37.1	0.7	-0.6	-16.7	1.8	.
COc1ccc(CCNC(=O)c2ccccc2C(=O)NCCc2ccc(OC)c(OC)c2)cc1OC	-0.5	.	-3.0	-14.0	0.6	0.4	.
O=C(NCCN1C(=O)S/C(=C/c2cccnc2)C1=O)C1CC(=O)N(Cc2ccccc2)C1 (configuration not stated)	-0.7	15.2	-2.4	-1.8	-0.4	3.0	.
CCc1nn(CC(=O)NCCCN(CC)c2cccc(C)c2)c(=O)c2cc3occc3n12	.	103.8*	-2.4	6.8	-10.2	1.4	31.0
COC(=O)C(Cc1cnc(Cl)s1)(C(=O)OC)c1ccc(C(F)(F)F)cc1[N+](=O)[O-]	11.4	97.8*	-1.4	6.8	12.9	-1.7	24.4
C/C=C/Cn1c(SCCCc2ccccc2)nc2c1c(=O)[nH]c(=O)n2C	17.7	103.5*	1.7	0.1	-21.4	2.1	102.6*
COc1cc(NC(=O)CSc2nnc3ccccn23)cc(OC)c1	-25.0	.	-3.2	2.3	16.6	1.6	.
C=CCC[C@H](Cc1ccc(F)cc1)C(=O)OC[C@H](Cc1c[nH]c2ccccc12)NC(=O)[C@@H](CC=C)CC(=O)N[C@H](CO)Cc1ccccc1	7.5	.	-0.9	3.4	-7.7	18.4	.
CC1=C(C)CS(=O)N(S(=O)(=O)c2ccc(Cl)cc2)C1 (configuration not stated)	9.6	.	0.5	11.4	21.8	3.1	12.2
O=C(c1cccc([N+](=O)[O-])c1)N1CCN(c2n[nH]c(=O)[nH]c2=O)CC1	4.2	-8.2	-3.1	1.7	16.7	0.0	.
SMILES	Gli-Sufu antag	CHOP inhibitor	XBP1 UPR activ	Jurkat NFkB inh	697 NFkB inh	UPR CHOP act	CHOP confirm
Cc1ccnc(NC(c2ccccc2)c2ccc3cccnc3c2O)c1 (configuration not stated)	-7.4	.	.	.	.	.	.
Cc1ccc2c(CC(=O)N(C)c3c(N)n(Cc4ccccc4)c(=O)[nH]c3=O)coc2c1	-3.4	.	-4.3	3.9	7.6	0.8	.
O=C(Cn1nc(-c2ccccc2)ccc1=O)Nc1ccc(-n2cnnn2)cc1	-2.4	-18.8	0.1	18.1	13.3	1.1	.
O=C(Nc1ccc2c(c1)OCCO2)c1ccc(Cl)c([N+](=O)[O-])c1	-14.5	-4.7	-0.1	-18.9	-72.2	7.9	.
Cc1cccc(C)c1OCC(=O)OC/C(O)=C(\C#N)c1nc2ccccc2[nH]1	-3.0	57.8	-3.7	10.7	-7.1	0.5	.
CCN1/C(=C/c2ccc3cc(C)ccc3[n+]2C)Sc2ccc3sccc3c21	86.3*	109.3*	.	.	.	.	102.4*
CCCCCCn1c(SCCC)nc2c1c(=O)[nH]c(=O)n2C	8.5	98.7*	7.9	13.7	-25.6	0.9	80.8*
O=S(=O)(N/N=C/c1ccc(Cl)cc1)c1ccc(Cc2ncc(C(F)(F)F)cc2Cl)s1	-1.0	100.0*	0.7	11.2	14.3	-0.8	91.4*
CCOc1cccc(/C=C2/NC(=O)N(CC(=O)Nc3cccc(C)c3)C2=O)c1O	2.8	103.8*	-0.9	-16.6	14.7	0.0	-57.8
Cc1ccc(-c2nc(N)sc2-c2ccc(C)cc2)cc1	-4.0	96.9*	.	.	.	.	114.5*
COc1ccccc1-n1cc([C@@H]2C[C@H]3CN(c4ccccc4)C(=O)[C@]34CCCN24)cn1	29.8	102.0*	-2.0	-4.1	16.9	-3.7	103.7*
CN(C(=O)CSc1nnc(-c2cccs2)n1C1CC1)C1CCS(=O)(=O)C1 (configuration not stated)	-5.9	.	0.6	5.3	-2.3	0.9	.
Cc1cc(N2C(=O)C=CC2=O)c([N+](=O)[O-])cc1C	-1.3	107.7*	-6.9	-12.9	-22.4	4.9	41.2
N#C/C(=C\c1ccc(F)cc1)c1nc(-c2ccco2)cs1	-49.7	104.7*	2.6	-54.0	-64.7	4.4	-100.6
Cc1nc(Nc2nc(CSc3nc4ccccc4[nH]3)cc(=O)[nH]2)nc2ccccc12	21.9	99.3*	6.4	15.0	-4.9	1.9	86.7*
O=[N+]([O-])c1cccnc1N1CCC(c2cc(-c3cccc(C(F)(F)F)c3)n[nH]2)CC1	6.8	103.0*	0.2	3.8	-6.7	1.6	47.6
CCOC(CCc1c(C)nc(NC(C)=O)[nH]c1=O)OCC	4.7	-2.9	.	.	.	.	.

Assay outcomes as filed in PubChem.
